Screening results from PubChem BioAssay.
Rpn11 inh: inhibitors of human proteasome Rpn11. O00487. human 26S proteasome, Ub4-pepOG fluorescence polarization; 20S core pre-blocked with epoxomicin. inhibition, % at 20 µM. 360,000 compounds, 0.59% hits. AID 588493;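 active = inhibition at 20 µM, scaled to each plate's controls, above about 33%, limit read from the data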
Neddyl block: cullin neddylation inhibition | P61081+Q13564 | TR-FRET cullin neddylation, biochemical | inhibition, % at 25 µM | 360,000 compounds, 0.58% hits; in the data active = inhibition above about 36%
Target sequence (P61081 whole entry, looked up): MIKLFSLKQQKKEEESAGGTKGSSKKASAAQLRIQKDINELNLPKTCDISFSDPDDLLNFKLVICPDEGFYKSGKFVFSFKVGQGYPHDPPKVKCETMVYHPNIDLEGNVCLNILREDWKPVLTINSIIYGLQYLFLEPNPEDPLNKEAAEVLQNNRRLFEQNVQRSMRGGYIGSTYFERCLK
Target sequence (Q13564 whole entry, looked up): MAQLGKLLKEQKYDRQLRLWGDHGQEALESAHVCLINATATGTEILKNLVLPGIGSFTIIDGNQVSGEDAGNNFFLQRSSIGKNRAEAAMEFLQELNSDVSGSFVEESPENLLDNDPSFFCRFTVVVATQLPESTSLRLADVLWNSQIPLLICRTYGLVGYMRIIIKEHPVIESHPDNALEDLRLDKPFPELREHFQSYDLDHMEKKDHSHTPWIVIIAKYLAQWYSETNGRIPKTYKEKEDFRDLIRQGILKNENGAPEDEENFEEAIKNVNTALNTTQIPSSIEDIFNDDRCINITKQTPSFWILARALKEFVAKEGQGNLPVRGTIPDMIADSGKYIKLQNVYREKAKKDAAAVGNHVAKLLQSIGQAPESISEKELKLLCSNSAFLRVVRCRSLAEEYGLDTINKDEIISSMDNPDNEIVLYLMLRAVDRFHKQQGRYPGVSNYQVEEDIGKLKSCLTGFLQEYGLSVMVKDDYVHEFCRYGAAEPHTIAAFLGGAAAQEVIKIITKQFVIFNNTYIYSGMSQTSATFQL
HNF4A DNA FP: change in binding of human HNF4 alpha to DNA | P41235 | HNF4a-FITC DNA binding, fluorescence polarization, 1 h | activity change, % at 10 µM | 360,000 compounds, 0.3% hits; in the data active = activity change above about 30%, passing the limit was not always enough
TPT1 inh: C. albicans TPT1 enzyme inhibition | recombinant caTPT1, FP RNA substrate dephosphorylation | inhibition, % at 5 µM | 300,000 compounds, 0.81% hits | AID 1962;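 active = inhibition above the mean of all tested compounds plus 3 SD, set per screening campaign, cut at about 24% in these data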
Rin1-Abl PPI inh: human Rin1-Abl interaction inhibition; 360,000 compounds, 0.4% hits; AID 588664; inhibition, % at 7.35 µM; TR-FRET Rin1/Abl binding, biochemical; in the data active = inhibition above about 5%, passing the limit was not always enough
CSN deneddyl inh: blocks human CSN-mediated cullin deneddylation; Purified CSN, SCF-Nedd8-OG deneddylation, fluorescence polarization; inhibition, % at 12.5 µM; 360,000 compounds, 0.38% hits;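 active = pattern-corrected inhibition above about 35%, with an unprinted fluorescence ratio check between 0.5 and 1.5, limit read from the data, passing the limit was not always enough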
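Assay system: purified human Csn5 enzyme expressed in HEK293T cells; Input: 0.24 nM Csn5 enzyme, final concentration; Reagent: 10 nM SCFSkp2-Nedd8OG; Compound dosing: 12.5 µM single point; Times: reaction 90 min, room temperature; Technique: fluorescence polarization readout.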
Rin1 Abl conf: confirmation of inhibitors of human Rin1-Abl interaction; AID 602124; inhibition, % at 7.35 µM; shares compounds with Rin1-Abl PPI inh; TR-FRET Rin1-Abl binding, purified proteins; 1,300 compounds, 49% hits
GFP quench-1: quenches GFP fluorescence, counter-screen for Rin1-Abl inhibitors | shares compounds with Rin1-Abl PPI inh | inhibitors/quenchers counterscreen | inhibition, % at 6.75 µM | 1,300 compounds, 8.5% hits | AID 602125;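 note: ABL1-eGFP fusion protein alone without its partner RIN1-SBP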
GFP quench dose: counter-screen for Rin1-Abl inhibitors: GFP quenchers, dose response; shares compounds with Rin1-Abl PPI inh; GFP fluorescence interference/quenching counterscreen; IC50, µM; 230 tested, under 10 active; call rule not given here;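 note: ABL1-eGFP fusion protein alone without its RIN1 binding partner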
GFP quench-2: quenches GFP fluorescence in Rin1-Abl counterscreen; AID 602397; GFP fluorescence quenching counterscreen, biochemical; shares compounds with Rin1-Abl PPI inh; 25 tested, under 10 active; IC50, µM; call rule not given here
A number is an active result; 0 = inactive; - = no result given; ! = a repeat was not active. In the library only some 2.4% were active in any assay of this set; here they are far more common. Cut-off read from the data, not from the text of the source, unless noted: active = inhibition above about 6.5%; inactive = the rest.

SMILES	Rpn11 inh	Neddyl block	HNF4A DNA FP	TPT1 inh	Rin1-Abl PPI inh	CSN deneddyl inh	Rin1 Abl conf	GFP quench-1	others
O=c1c2ccccc2nc(CSc2ncnc3nc[nH]c23)n1-c1cccc(C(F)(F)F)c1	0	0	0	0	0	0	-	-
COC(=O)C1=NN(c2cccc(C)c2)C2C(=O)N(c3ccccc3OC)C(=O)C12 (stereo not drawn)	0	-	0	0	0	0	-	-
Cc1ccccc1NC(=O)NNC(=O)c1ccc2ccccc2c1	0	0	0	-	0	0	-	-
C[C@@H]1O[C@@H](Oc2c(-c3ccc(O)c(O)c3)oc3cc(O)cc(O)c3c2=O)[C@H](O)[C@H](O)[C@H]1O	0	0	0	-	18.1!	0	11.9	0
O=C(NCCc1ccccc1F)C1C(=O)Nc2ccccc2C(=O)N1C1CCCCC1 (stereo not drawn)	-	0	0	-	-	0	-	-
COC(=O)CN1C(=O)[C@@H]2[C@H](C1=O)[C@@H]1CC(C(=O)OC)=C[C@@H](C(=O)OC)[C@@H]3C1=C(C(=O)[C@@]3(C)NC(=O)c1ccccc1)[C@@H]2C	0	0	0	0	14	0	0	0
COc1ccccc1NC(=O)NNC(=O)c1ccc2ccccc2c1	0	0	0	-	0	0	-	-
CC1CCCCN1C(=O)CSc1nnc(-c2ccc(Cl)s2)o1 (stereo not drawn)	0	0	0	0	0	0	-	-
Cc1occc1C(=O)Nc1nnc(C(F)(F)F)s1	0	0	0	0	0	0	-	-
O=C(Nc1ccc(S(=O)(=O)Nc2ccccc2)cc1)C1CC1	0	0	0	-	11	0	0	0
NC1=NC(=Nc2cccc(S(N)(=O)=O)c2)c2ccccc21	0	0	0	0	0	0	-	-
CC(=O)c1ccc(NC(=O)Nc2ccc(S(=O)(=O)N3CCCC3)cc2)cc1	0	0	0	-	15	0	11	0
Cc1nnc2ccc(N3CCCCC3)nn12	0	0	0	0	0	0	-	-
COc1ccccc1CC(NC(C)=O)C(=O)NC1CCN(S(=O)(=O)c2ccccc2)CC1 (stereo not drawn)	0	0	0	-	0	0	-	-
O=S(=O)(c1cccc(-n2cnnn2)c1)N1CCOCC1	0	0	0	0	8.9	0	0	0
Cc1ccc(C(=O)N2CCCC(CCC(=O)N3CCN(c4ccccn4)CC3)C2)cc1C (stereo not drawn)	0	0	0	0	9.4	0	0	0
CC(=O)Nc1ccc(NC(=O)C2CCN(C(=O)c3cccs3)CC2)cc1	0	0	0	0	47	0	71	0	GFP quench dose=0;GFP quench-2=0
Oc1ccc(/C=N/N2CCCCC2)c(O)c1O	0	0	0	0	25	0	32	0	GFP quench dose=0
CCOC(=O)N1CCN(CCC(=O)Nc2cccc(Br)c2)CC1	0	0	0	0	6.2!	0	0	0
CCOC(=O)c1ccc2ncc(C(=O)OCC)c(NCCN(C)C)c2c1	0	-	0	0	7.9	0	0	0
O=C1Oc2ccccc2C(=O)/C1=C\N1CCN(c2ccccc2)CC1	0	0	0	0	0	0	-	-
COc1ccccc1S(=O)(=O)N(C)C[C@H]1OCc2cnnn2CCCC(=O)N([C@@H](C)CO)C[C@@H]1C	0	0	0	-	0	0	-	-
CC1(C)C(=O)OC(c2cccn2-c2ccc([N+](=O)[O-])cc2)C2(CCCCC2)C1=O (stereo not drawn)	0	0	0	0	0	0	-	-
CCOC(=O)Oc1ccc(/C=C2\N=C(C)OC2=O)cc1	0	0	0	0	0	0	-	-
C=CCN1C(=O)/C(=C/c2ccc(OCC(=O)O)cc2)S/C1=N/c1nccs1	0	0	0	0	0	0	-	-
COc1cc(C(=O)OCC(=O)Nc2ccc(S(=O)(=O)N3CCCC3)cc2)cc(OC)c1OC	0	0	0	-	18	0	30	0	GFP quench dose=0
CCCCOc1ccc(C2C(C(=O)c3ccc(C)o3)=C(O)C(=O)N2CC2CCCO2)cc1 (stereo not drawn)	0	0	0	0	0	0	-	-
